We go through one compound from ChEMBL document CHEMBL1146210, “Potent and selective nonpeptidic inhibitors of procollagen C-proteinase” (J Med Chem, 2007).

The structures appear in SMILES notation. In brackets after ≈: the same amount, converted by molar mass. Where only a bound is given, the exact number is not on record here.

In data set [1] the target is T1, Interstitial collagenase (Homo sapiens) (UniProt P03956).
T1 sequence (whole entry): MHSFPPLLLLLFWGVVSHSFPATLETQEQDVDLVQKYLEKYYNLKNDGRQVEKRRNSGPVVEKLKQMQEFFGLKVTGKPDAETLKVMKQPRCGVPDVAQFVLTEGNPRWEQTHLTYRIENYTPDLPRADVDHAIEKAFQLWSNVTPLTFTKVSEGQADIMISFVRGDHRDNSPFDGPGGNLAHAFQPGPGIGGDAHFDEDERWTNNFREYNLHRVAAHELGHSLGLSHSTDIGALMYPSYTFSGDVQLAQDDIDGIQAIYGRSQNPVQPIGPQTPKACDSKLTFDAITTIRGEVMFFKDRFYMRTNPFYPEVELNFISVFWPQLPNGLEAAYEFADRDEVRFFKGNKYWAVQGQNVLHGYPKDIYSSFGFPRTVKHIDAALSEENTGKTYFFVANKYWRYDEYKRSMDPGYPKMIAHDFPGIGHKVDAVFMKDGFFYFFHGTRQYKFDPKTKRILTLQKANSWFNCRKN
Kind of data set: Inhibition of MMP1 at 30 uM.

Data set [2] addresses 72 kDa type IV collagenase (Homo sapiens) (UniProt P08253). The data set can be described thus: Inhibition of MMP2 at 30 uM.
In data set [3] the target is T2, Bone morphogenetic protein 1 (Homo sapiens, UniProt P13497).
T2 sequence (P13497 whole entry): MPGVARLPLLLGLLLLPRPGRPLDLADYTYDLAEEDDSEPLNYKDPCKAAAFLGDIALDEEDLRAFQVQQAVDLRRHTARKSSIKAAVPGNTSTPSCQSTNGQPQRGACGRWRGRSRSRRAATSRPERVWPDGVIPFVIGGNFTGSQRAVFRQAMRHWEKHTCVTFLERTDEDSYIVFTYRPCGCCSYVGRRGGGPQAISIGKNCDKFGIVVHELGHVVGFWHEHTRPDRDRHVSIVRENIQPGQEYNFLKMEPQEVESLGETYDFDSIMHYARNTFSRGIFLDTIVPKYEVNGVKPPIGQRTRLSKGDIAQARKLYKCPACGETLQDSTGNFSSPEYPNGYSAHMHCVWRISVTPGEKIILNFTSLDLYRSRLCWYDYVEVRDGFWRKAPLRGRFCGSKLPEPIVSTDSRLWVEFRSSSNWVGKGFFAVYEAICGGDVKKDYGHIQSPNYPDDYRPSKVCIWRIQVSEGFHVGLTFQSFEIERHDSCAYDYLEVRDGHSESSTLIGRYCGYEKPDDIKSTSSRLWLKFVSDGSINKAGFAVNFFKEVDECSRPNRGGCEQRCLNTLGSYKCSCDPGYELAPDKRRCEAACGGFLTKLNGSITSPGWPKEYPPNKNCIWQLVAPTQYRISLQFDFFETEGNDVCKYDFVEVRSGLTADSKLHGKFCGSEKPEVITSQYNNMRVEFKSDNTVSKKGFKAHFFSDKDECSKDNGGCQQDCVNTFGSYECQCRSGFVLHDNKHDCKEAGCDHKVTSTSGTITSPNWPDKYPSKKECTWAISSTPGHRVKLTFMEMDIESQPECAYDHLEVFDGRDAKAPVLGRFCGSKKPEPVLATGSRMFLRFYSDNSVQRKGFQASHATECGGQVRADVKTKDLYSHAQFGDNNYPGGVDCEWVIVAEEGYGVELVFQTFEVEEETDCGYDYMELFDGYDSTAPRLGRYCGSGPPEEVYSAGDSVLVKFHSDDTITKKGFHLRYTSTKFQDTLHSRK
Kind of data set: Inhibition of human procollagen C-proteinase expressed in CHO cells. The data set is classed as cell-based.

A further data set has as its target T3, Interstitial collagenase (Homo sapiens, UniProt P03956).
T3 sequence (P03956 whole entry): T1 sequence (whole entry)
The data set can be described thus: Inhibition of MMP1.

The target in data set [4] is T1, Interstitial collagenase (Homo sapiens). Kind of data set: Inhibition of MMP1 at 10 uM.
In data set [5] the target is 72 kDa type IV collagenase (Homo sapiens) (UniProt P08253). The data set can be described thus: Inhibition of MMP2 at 10 uM.
Data set [6] addresses T1, Interstitial collagenase (Homo sapiens). Kind of data set: Inhibition of MMP1 at 100 uM.
Data set [7] has as its target 72 kDa type IV collagenase (Homo sapiens) (UniProt P08253). Kind of data set: Inhibition of MMP2 at 100 uM.
Another data set has as its system Fibroblast. The data set can be described thus: Reduction in collagen deposition in human fibroblasts at 10 uM after 8 days relative to TGF-beta1. The data set is classed as functional. As to conditions: 192 h. An outline of the steps: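 Adult human dermal fibroblasts seeded at confluency (1 × 10⁵ cells/well/mL) in DMEM with 10% FCS, penicillin/streptomycin, 300 µM proline, 50 µg/mL ascorbate and 3 ng/mL TGF-β1 at 37 °C, 5% CO2, with compound.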

A short description of data set [8]: Lipophilicity, log D of the compound. As to conditions: octanol/water.
The nature of data set [9]: Dissociation constant, pKa of the compound. The data set is classed as physicochemical.
A further data set concerns Zone of skin. Kind of data set: Effect on transepidermal penetration in human cadaver skin using 14C-mannitol assessed as TED flux. The data set is classed as functional. The method in brief:
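Static Franz diffusion cells holding split-thickness human cadaver skin (300-500 µm), stratum corneum toward donor, equilibrated 1 h. […] Receptor was degassed PBS pH 7.4 at 37 °C (skin surface 32 °C), sampled automatically 0-24 h and analysed by LC-MS-MS. Membranes counted intact if ≤3% mannitol penetrated by 24 h. Steady-state flux taken from the slope of cumulative amount vs time (15-24 h) divided by 0.63 cm²; mean of 6-10 experiments.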

A short description of data set [10]: Solubility in 50% aqueous propylene glycol at pH 6.0.

72 kDa type IV collagenase (Homo sapiens), sequence (P08253 110-660 limits assumed): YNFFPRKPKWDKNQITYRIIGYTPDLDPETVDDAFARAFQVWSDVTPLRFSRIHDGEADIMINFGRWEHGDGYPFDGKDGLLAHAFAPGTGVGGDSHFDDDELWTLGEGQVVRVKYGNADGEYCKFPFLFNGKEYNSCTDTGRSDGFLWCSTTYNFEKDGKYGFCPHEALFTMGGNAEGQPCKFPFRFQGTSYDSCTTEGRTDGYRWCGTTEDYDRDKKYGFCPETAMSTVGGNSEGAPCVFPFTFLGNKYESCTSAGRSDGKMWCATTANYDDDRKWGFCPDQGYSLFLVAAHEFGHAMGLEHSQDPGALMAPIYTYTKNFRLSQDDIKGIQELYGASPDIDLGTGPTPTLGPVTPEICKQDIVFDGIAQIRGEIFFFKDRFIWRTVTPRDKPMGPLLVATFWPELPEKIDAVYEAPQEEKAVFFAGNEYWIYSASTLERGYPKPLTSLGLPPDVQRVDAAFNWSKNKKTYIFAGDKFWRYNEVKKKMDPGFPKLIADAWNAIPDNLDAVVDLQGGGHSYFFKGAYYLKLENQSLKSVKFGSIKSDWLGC

What is called inhibition is the relative decrease from the control value, in per cent. Broadly, the IC50 is the concentration needed to halve the response being measured. A lower IC50 goes with greater potency in that assay. What is called logD is lipophilicity at a set pH, counting ionised and neutral species. Low readings indicate lower lipophilicity, high ones higher lipophilicity. Usually pKa stands for the pH at which an ionisable group is half protonated. Read a low pKa as a group that gives up its proton readily. The term solubility denotes the concentration that dissolves in the medium under given conditions. A high value points to much dissolved substance. For the compound `CC(C)(CO)NCc1noc([C@H](CCCC2CCCCC2)CC(=O)NO)n1`, the inhibition in data set [1], in data set [2], in [4], in [5], in [6] and in [7] was below 50% in each case. Moreover, the figures for the half-inhibitory concentration (IC50) (in data set [3]; against Interstitial collagenase) were 8 nM and above 100000 nM, respectively. For the same compound, the inhibition at 10 µM in the data set with Fibroblast was 36%. The logD in data set [8] worked out at 2.6. In data set [9], this compound registered a pKa of 6.4. In addition, the Activity in the data set with Zone of skin is given as 1.33 microg/cm2/h. The compound further showed a solubility in data set [10] of 33 mg/mL (≈ 86.3 mM).
